Values after ≈ are worked out from the molar mass of the structure shown.
How the values were obtained:
[1] = biological target: T1, Melanin-concentrating hormone receptor 1 (Homo sapiens, UniProt Q99705); assay: biochemical; assay type: cell-based, CHO-K1
[2] = biological target: T1, Melanin-concentrating hormone receptor 1; assay: Antagonist activity at human MCHR1 expressed in CHO-K1 cells assessed as inhibition of MCH peptide mediated response measuring [3H]inositol phosphate production by IP3-SPA-YSI assay; assay type: functional, cell-based
[3] = Solubility of the compound in 5% DMSO and 95% PBS after overnight incubation using plate shaker; assay type: physicochemical; details: 5% DMSO and 95% PBS; read-out: solubility
Method in brief: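 A 10 mM DMSO stock was diluted into PBS to a final 500 µM (5% DMSO). The mix was left to precipitate overnight at RT on a plate shaker, then centrifuged. Supernatant absorbance was read at 260, 280 and 620 nm. Solubility is the absorbance ratio of PBS supernatant to an acetonitrile reference (100 and 500 µM). The 620 nm reading was used to exclude visible contamination.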

[4] = Stability in mouse blood assessed as compound remaining after 30 mins by HPLC analysis; assay type: ADME, tissue-based; details: read-out: Stability
Mus musculus = assay: Antiobesity activity in diet induced obese C57BL/6J mouse assessed as decrease in body weight at 30 mg/kg, po bid for 14 days measured at day 14 relative to control; assay type: functional; parameters: scale not given: the % may be the effect or the level left
Method in brief: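 C57BL/6J mice were fed a high-fat diet (60% calories from fat) for about 3 months, to roughly 45 g average body weight. Animals were grouped by initial weight. Dosing was oral, 30 mg/kg twice daily for 14 days, against vehicle controls (n = 12). Body weight and food intake were recorded daily.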

[5] = AUC (0 to 8 hrs) in Swiss albino mouse plasma at 30 mg/kg, po; assay type: ADME, organism-based; parameters: time < 8 hr, dose 30 mg/kg, route oral
Method in brief: (§1)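 Swiss Albino mice given a single oral dose of 30 mg/kg. Plasma and brain were sampled over 0–8 h. AUC(0–8), Cmax, Tmax and t1/2 were derived for each matrix.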

[6] = Cmax in Swiss albino mouse plasma at 30 mg/kg, po; assay type: ADME, organism-based; parameters: dose 30 mg/kg, route oral
Method in brief: as §1

[7] = Tmax in Swiss albino mouse plasma at 30 mg/kg, po; assay type: ADME, organism-based; parameters: dose 30 mg/kg, route oral
Method in brief: as §1

[8] = Half life in Swiss albino mouse plasma at 30 mg/kg, po; assay type: ADME, organism-based; parameters: dose 30 mg/kg, route oral
Method in brief: as §1

[9] = AUC (0 to 8 hrs) in Swiss albino mouse brain at 30 mg/kg, po; assay type: ADME, organism-based; parameters: time < 8 hr, dose 30 mg/kg, route oral
Method in brief: as §1

[10] = Cmax in Swiss albino mouse brain at 30 mg/kg, po; assay type: ADME, organism-based; parameters: dose 30 mg/kg, route oral
Method in brief: as §1

[11] = Tmax in Swiss albino mouse brain at 30 mg/kg, po; assay type: ADME, organism-based; parameters: dose 30 mg/kg, route oral
Method in brief: as §1

[12] = Half life in Swiss albino mouse brain at 30 mg/kg, po; assay type: ADME, organism-based; parameters: dose 30 mg/kg, route oral
Method in brief: as §1

hERG (KCNH2) = hERG (KCNH2) (Homo sapiens, UniProt Q12809); assay: Inhibition of human ERG at 1 uM
[13] = Metabolic stability in mouse liver microsomes assessed as compound remaining at 10 uM after 30 mins by HPLC analysis; assay type: ADME, Microsome; details: read-out: Stability
Method in brief: (§2)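 Compound at 10 µM was incubated with 1 mg/ml mouse or pooled human liver microsomes in 0.1 M phosphate buffer, pH 7.4. Reaction was started with NADPH and run 30 min at 37 °C. Result is % parent remaining.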

[14] = Metabolic stability in human liver microsomes assessed as compound remaining at 10 uM after 30 mins by HPLC analysis; assay type: ADME, Microsome; details: read-out: Stability
Method in brief: as §2

[15] = biological target: Voltage-gated inwardly rectifying potassium channel KCNH2 (Homo sapiens, UniProt Q12809)
Chain of Voltage-gated inwardly rectifying potassium channel KCNH2 (Q12809 whole entry): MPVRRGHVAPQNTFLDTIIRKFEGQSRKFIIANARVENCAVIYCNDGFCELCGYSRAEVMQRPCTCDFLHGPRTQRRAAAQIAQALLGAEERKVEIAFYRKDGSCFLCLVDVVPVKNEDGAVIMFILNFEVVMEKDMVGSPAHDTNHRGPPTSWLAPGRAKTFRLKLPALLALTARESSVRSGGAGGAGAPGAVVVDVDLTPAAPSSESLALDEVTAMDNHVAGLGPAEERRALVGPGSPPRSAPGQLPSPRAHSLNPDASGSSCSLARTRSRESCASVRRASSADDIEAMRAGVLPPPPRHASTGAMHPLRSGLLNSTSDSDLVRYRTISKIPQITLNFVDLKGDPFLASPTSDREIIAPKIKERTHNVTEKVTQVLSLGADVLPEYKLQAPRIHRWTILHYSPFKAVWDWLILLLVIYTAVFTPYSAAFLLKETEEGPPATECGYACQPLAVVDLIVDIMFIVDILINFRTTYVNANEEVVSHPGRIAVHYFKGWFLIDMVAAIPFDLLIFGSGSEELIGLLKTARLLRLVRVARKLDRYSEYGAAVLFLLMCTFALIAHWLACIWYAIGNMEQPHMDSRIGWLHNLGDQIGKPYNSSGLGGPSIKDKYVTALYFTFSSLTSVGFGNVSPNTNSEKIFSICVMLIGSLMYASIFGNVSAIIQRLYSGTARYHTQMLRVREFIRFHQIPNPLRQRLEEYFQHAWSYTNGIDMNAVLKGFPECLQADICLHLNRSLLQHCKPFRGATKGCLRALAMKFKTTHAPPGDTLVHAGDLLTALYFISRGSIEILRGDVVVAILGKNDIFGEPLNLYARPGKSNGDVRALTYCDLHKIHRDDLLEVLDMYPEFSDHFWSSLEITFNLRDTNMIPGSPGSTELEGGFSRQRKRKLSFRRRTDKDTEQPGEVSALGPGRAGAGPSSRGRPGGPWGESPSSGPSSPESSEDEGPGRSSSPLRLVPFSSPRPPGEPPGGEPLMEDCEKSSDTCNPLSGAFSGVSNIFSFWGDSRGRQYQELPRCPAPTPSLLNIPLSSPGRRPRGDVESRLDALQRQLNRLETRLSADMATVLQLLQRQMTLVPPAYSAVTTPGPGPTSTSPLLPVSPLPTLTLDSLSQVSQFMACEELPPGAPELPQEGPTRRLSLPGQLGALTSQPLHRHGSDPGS

T1 sequence (Q99705 whole entry): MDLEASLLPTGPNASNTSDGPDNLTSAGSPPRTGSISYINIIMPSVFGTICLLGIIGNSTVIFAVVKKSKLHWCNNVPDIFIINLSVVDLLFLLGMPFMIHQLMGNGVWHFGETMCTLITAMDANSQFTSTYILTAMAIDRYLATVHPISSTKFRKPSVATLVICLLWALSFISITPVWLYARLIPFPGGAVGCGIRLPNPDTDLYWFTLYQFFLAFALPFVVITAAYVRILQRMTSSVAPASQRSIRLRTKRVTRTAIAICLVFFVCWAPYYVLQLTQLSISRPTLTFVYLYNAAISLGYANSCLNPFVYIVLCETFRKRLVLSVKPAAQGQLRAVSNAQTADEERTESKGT
Chain of hERG (KCNH2) (Q12809 whole entry): as the sequence (Q12809 whole entry) above

| Structure (SMILES) | IC50 [1] [nM] | IC50 [2] [nM] | further results |
| --- | --- | --- | --- |
| Cc1nc(N2CCC(O)CC2)nc2ccc(NC(=O)COc3ccc(Cl)cc3)cc12 | 150 | 163 | – |
| Cc1nc(N2CCC(N3CCOCC3)CC2)nc2ccc(NC(=O)COc3ccc(OC(F)(F)F)cc3)cc12 | 6 | 16 | solubility [3]: 12 µM (≈ 6.55 µg/mL); remaining at 0.5 h [4]: 29%; Activity (Mus musculus): 12%; AUC(0-t) at 8 h [5]: 1.02 µM·h; Cmax [6]: 430 nM; Tmax [7]: 1 h; half-life [8]: 3 h; AUC(0-t) at 8 h [9]: 6.21 µM·h; Cmax [10]: 2660 nM; Tmax [11]: 1 h; half-life [12]: 1.7 h |
| CCC1(O)CCN(c2nc(C)c3cc(NC(=O)COc4ccc(OC(F)(F)F)cc4)ccc3n2)CC1 | 116 | 59 | – |
| Cc1nc(N2CCC(N3CCCC3)CC2)nc2ccc(NC(=O)COc3ccc(OC(F)(F)F)cc3)cc12 | 31 | 120 | – |
| COCC(=O)N1CCN(c2nc(C)c3cc(NC(=O)COc4ccc(Cl)cc4)ccc3n2)CC1 | 215 | 295 | – |
| Cc1nc(N2CCC(N)CC2)nc2ccc(NC(=O)COc3ccc(Cl)cc3)cc12 | 150 | 610 | – |
| Cc1nc(N2CCC(C(=O)C3CC3)CC2)nc2ccc(NC(=O)COc3ccc(OC(F)(F)F)cc3)cc12 | 10 | 14 | inhibition at 1 µM (hERG (KCNH2)): 32% |
| Cc1nc(N2CCC(N)CC2)nc2ccc(NC(=O)COc3ccc(OC(F)(F)F)cc3)cc12 | 22 | 80 | – |
| Cc1nc(N2CCC(O)(c3ccccc3)CC2)nc2ccc(NC(=O)COc3ccc(OC(F)(F)F)cc3)cc12 | 354 | 67 | – |
| Cc1nc(N2CCC(O)CC2)nc2ccc(NC(=O)C(C)(C)Oc3ccc(Cl)cc3)cc12 | > 10000 | > 10000 | – |
| Cc1nc(N2CCC(N3CCCC3)CC2)nc2ccc(NC(=O)C(C)(C)Oc3ccc(Cl)cc3)cc12 | > 10000 | > 10000 | – |
| Cc1nc(N2CCN(C(=O)C(C)C)CC2)nc2ccc(NC(=O)COc3ccc(OC(F)(F)F)cc3)cc12 | 36 | 33 | – |
| Cc1nc(N2CCN(C3CCCC3)CC2)nc2ccc(NC(=O)COc3ccc(Cl)cc3)cc12 | 96 | 150 | – |
| Cc1nc(N2CCC(C(=O)NC3CC3)CC2)nc2ccc(NC(=O)COc3ccc(OC(F)(F)F)cc3)cc12 | 9 | 3 | – |
| Cc1nc(N2CCC(NC(=O)C(C)C)CC2)nc2ccc(NC(=O)COc3ccc(Cl)cc3)cc12 | 15 | 54 | solubility [3]: 205 µM (≈ 102 µg/mL); remaining at 0.5 h, 10 µM [13]: 9%; remaining at 0.5 h, 10 µM [14]: 23% |
| Cc1nc(N2CCN(C3CCOCC3)CC2)nc2ccc(NC(=O)COc3ccc(OC(F)(F)F)cc3)cc12 | 7 | 31 | – |
| Cc1nc(N2CCN(S(C)(=O)=O)CC2)nc2ccc(NC(=O)COc3ccc(Cl)cc3)cc12 | > 10000 | > 10000 | – |
| Cc1nc(N2CCC(O)(c3ccc(F)cc3)CC2)nc2ccc(NC(=O)COc3ccc(OC(F)(F)F)cc3)cc12 | 150 | 55 | – |
| Cc1nc(N2CCN(C(=O)C3CC3)CC2)nc2ccc(NC(=O)COc3ccc(OC(F)(F)F)cc3)cc12 | 49 | 30 | solubility [3]: 8 µM (≈ 4.24 µg/mL); remaining at 0.5 h, 10 µM [13]: 43%; remaining at 0.5 h, 10 µM [14]: 59% |
| Cc1nc(N2CCN(C(=O)C3CC3)CC2)nc2ccc(NC(=O)COc3ccc(Cl)cc3)cc12 | 251 | 146 | – |
| Cc1nc(N2CCCCC2)nc2ccc(NC(=O)COc3ccc(Cl)cc3)cc12 | 180 | 305 | – |
| Cc1nc(N2CCN(C(=O)CC(C)C)CC2)nc2ccc(NC(=O)COc3ccc(Cl)cc3)cc12 | 141 | 160 | – |
| COC1CCN(c2nc(C)c3cc(NC(=O)COc4ccc(Cl)cc4)ccc3n2)CC1 | 213 | 181 | – |
| Cc1nc(N2CCC(N3CCCC3=O)CC2)nc2ccc(NC(=O)COc3ccc(OC(F)(F)F)cc3)cc12 | 19 | 4 | IC50 [15]: 3700 nM |
| Cc1nc(N2CCN(C(=O)C3CCCCC3)CC2)nc2ccc(NC(=O)COc3ccc(Cl)cc3)cc12 | 116 | 1040 | – |
